Screening results: PubChem BioAssay, several laboratories
Rows were chosen to be rich in hits. Some 4.7% of all compounds tested hit in one or more screens of this group.
RGS4 block = RGS4 inhibitors, primary screen, cell-based, HEK293 M3R inducible RGS4, calcium flux. AID 463165, 2010. 310,000 tested, 0.45% active. B-score at 10 µM. Fluo-4 calcium flux; stronger effect = higher value; triggered by carbachol at its EC20. Regulator of G-protein signaling 4 (Homo sapiens), P49798;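 active means B-score, a plate-corrected calcium signal, over three deviations above library mean, with baseline fluorescence within five deviations of library mean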;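 further: RGS4 expression induced by doxycycline in cells with stable M3 receptor; B-score is computed from the integrated fluorescence ratio over baseline after carbachol; higher B-score means a larger calcium signal and so more RGS4 inhibition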
Target sequence (P49798 whole entry, looked up): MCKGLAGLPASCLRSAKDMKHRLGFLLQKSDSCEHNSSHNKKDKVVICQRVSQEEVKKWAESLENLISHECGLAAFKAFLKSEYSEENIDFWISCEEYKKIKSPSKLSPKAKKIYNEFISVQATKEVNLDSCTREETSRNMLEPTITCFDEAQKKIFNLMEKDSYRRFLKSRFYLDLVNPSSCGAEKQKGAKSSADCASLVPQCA
MrgX1 PAM = positive allosteric modulators of MrgX1, primary screen, HEK293 cells, Fluo-4 calcium flux; Mas-related G-protein coupled receptor member X1 (Homo sapiens), Q96LB2; FDSS; stronger effect = higher value; B-score at 10 µM; 310,000 tested, 0.63% active; AID 588675, 2011;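 active means plate-corrected calcium response at least 3 library SD above typical, normal starting fluorescence, not activating the receptor alone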;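 further: compound read alongside a low EC10 to EC30 dose of BAM8-22 agonist; peak minus trough fluorescence over baseline measured at the second addition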
Target sequence (Q96LB2 whole entry, looked up): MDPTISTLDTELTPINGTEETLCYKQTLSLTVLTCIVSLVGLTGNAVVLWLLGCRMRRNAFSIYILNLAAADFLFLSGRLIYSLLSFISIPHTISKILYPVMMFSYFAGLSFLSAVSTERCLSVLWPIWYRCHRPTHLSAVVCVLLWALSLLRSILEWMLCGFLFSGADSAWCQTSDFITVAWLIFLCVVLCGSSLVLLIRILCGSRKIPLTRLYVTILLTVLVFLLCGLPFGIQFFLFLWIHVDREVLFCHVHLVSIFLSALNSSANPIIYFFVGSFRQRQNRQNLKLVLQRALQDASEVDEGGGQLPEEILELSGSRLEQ
MrgX1 ag = agonists of human MrgX1 receptor, primary screen, HEK293 cells, Fluo-4 calcium flux | Mas-related G-protein coupled receptor member X1 (Homo sapiens), Q96LB2 | 310,000 tested, 0.44% active | Fluo-4 calcium fluorescence, agonist mode; stronger effect = higher value | B-score at 10 µM;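 active means calcium response B-score plate-corrected fluorescence ratio at least 3 library SD, with starting fluorescence B-score inside 5 SD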
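Assay system: MrgX1-expressing HEK293 cells / Amount: fifteen thousand cells per well / Doses: test compound in the initial addition of three / Timing: cells plated overnight, dye loaded 0.5 h 37 °C, 0.5 h room temperature / Technique: kinetic calcium dye fluorescence, Fluo-4 NW / Control set: positive and negative controls per plate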
MrgX1 antag = antagonists of human MrgX1 receptor, primary screen, HEK293 cells, Fluo-4 calcium flux. Mas-related G-protein coupled receptor member X1 (Homo sapiens), Q96LB2. 310,000 tested, 1.3% active. B-score at 10 µM. BAM8-22 antagonism; stronger effect = lower value;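 active means calcium-response B-score plate-corrected more than 3 library SD below zero, starting fluorescence within 5 deviations, no agonist response on first addition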;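 further: peak minus trough fluorescence over baseline after final BAM8-22 challenge near maximal dose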
RGS4 act = RGS4 potentiators or activators, primary screen, cell-based, HEK293 M3R inducible RGS4, calcium flux | 310,000 tested, 0.92% active | B-score at 10 µM | carbachol calcium flux Fluo4; stronger effect = lower value;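 active means B-score of the integrated calcium signal more than 4 SD below the library mean, with starting fluorescence not abnormally high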;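 further: negative B-score means reduced calcium response which marks RGS4 activation or potentiation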
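System: HEK293 FlpIn-TREx cells, stable M3R, doxycycline-inducible RGS4. Timing: overnight RGS4 induction, 30 min dye load 37 °C, 20 min compound RT. Also added: carbachol, ECmax concentration. Measured by: Fluo4 fluorescence kinetic imaging of calcium. Evaluation: integrated calcium ratio converted to B score.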
KCC2 mod = KCC2 cotransporter modulators, thallium flux, primary screen, cell-based, HEK293 KCC2, FluoZin-2 fluorescence, MLSMR | KCC2 cells, thallium flux FluoZin-2 fluorescence | AID 1456, 2008 | B-score of Tl+ flux slope (higher = more flux/activation; lower = inhibition) at 10 µM | Solute carrier family 12 member 5 (Homo sapiens), Q9H2X9 | 190,000 tested, 2.2% active;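 active means thallium flux slope and its plate-corrected score both differing from the plate sample mean at a set confidence after two filtering rounds, in either direction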;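 further: slope of fluorescence scaled to starting intensity during 10 to 20 s after thallium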
RGS4 act valid = reduced carbachol calcium response, RGS4-induced M3R cells, confirmation, RGS4 activator project, cell-based, HEK293 M3R/RGS4 inducible, calcium flux, duplicate; shares compounds with RGS4 act; carbachol calcium flux Fluo4; inhibition, % at 10 µM; 1,100 tested, 89% active; AID 602282, 2012;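 active means inhibition above 3 SD of the buffer control wells, cut at about 41% in these data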;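 further: signal is the integrated peak-minus-minimum Fluo4 fluorescence over baseline ratio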
RGS4 act ctr = counter-screen for RGS4 activators: effect in non-induced cells; shares compounds with RGS4 act; HEK293 M3R non-induced RGS4, Fluo4 calcium flux; after carbachol challenge at its EC90; inhibition, % at 10 µM; 1,100 tested, 82% active;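 active means inhibition exceeding 3 SD of buffer-only control wells, cut at about 26% in these data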;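 further: percent drop in integrated peak-minus-baseline over baseline Fluo4 ratio after carbachol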
* marks the source's active call; other numbers are inactive results; i = inactive; x = no result given.

SMILES	RGS4 block	MrgX1 PAM	MrgX1 ag	MrgX1 antag	RGS4 act	KCC2 mod	RGS4 act valid	RGS4 act ctr
CCOC(=O)Cc1csc(NC(=O)c2cccs2)n1	i	i	i	i	i	-1.5	x	x
CC(=O)Nc1ccccc1NC(=O)c1ccccc1-c1ccccc1	i	i	i	i	i	x	x	x
c1ccc(COc2ccc(CNCc3cccnc3)cc2)cc1	i	i	i	i	-13*	-0.1	84*	42*
CSc1nsc(SC)c1C(=O)Nc1ccc(C(C)(C)C)cc1	i	i	i	i	-11*	0.39	93*	79*
Cc1nc2nc(SCC(=O)NCCCN3CCCCCC3)nn2c(C)c1Cc1ccccc1Cl	i	i	i	i	-7.9*	x	82*	45*
Cc1cccc(NC(=O)c2cc(NC(=O)C3CCCCC3C(=O)O)ccc2Cl)n1 (configuration not stated)	i	i	i	i	i	-0.031	x	x
O=C(CSc1nc2ncccc2[nH]1)Nc1ccccc1-c1ccccc1	i	i	i	i	i	x	x	x
O=C(Nc1ccc(CN2CCOCC2)cc1)c1ccc(-c2cccc(Cl)c2)o1	i	i	i	i	i	x	x	x
CCOC(=O)C1=C(C)OC(N)=C(C#N)C1c1cc2c(cc1Br)OCO2 (configuration not stated)	i	i	i	i	-8.7*	-0.63	90*	65*
CCCC[C@@H]1CNCCN1CCc1cc(C(F)(F)F)cc(C(F)(F)F)c1	i	i	i	i	-7.9*	x	93*	86*
Cc1cc(N2CCCCCC2)nc2ccccc12	i	i	i	i	-10*	0.0015	92*	48*
CCc1nnc(NC(=O)CSCc2cc(=O)n3nc(C)sc3n2)s1	i	i	i	i	i	x	x	x
Cc1ccc(S(=O)(=O)Nc2cccc(C(=O)NCC(c3ccco3)N(C)C)c2)cc1F (configuration not stated)	i	i	i	i	-8.2*	x	66*	84*
Cc1nc2ccc(NC(=O)c3cccc(S(=O)(=O)N(C)c4ccccc4)c3)cc2s1	i	i	i	i	-8.9*	-1.7	88*	69*
Cc1ccc(CS(=O)(=O)c2cn(CC(=O)Nc3ccon3)c3ccccc23)cc1	i	i	i	i	i	x	x	x
O=C(C[n+]1ccccc1)N1c2ccccc2Sc2ccccc21	i	i	i	i	-12*	-1.4	93*	96*
COc1ccc(S(=O)(=O)N2CCCCC2)cc1NC(=O)C1CSC2(C)CCC(=O)N12 (configuration not stated)	i	i	i	i	i	x	x	x
CCOC(=O)c1cc2sccc2n1CCCN1C(=O)c2ccccc2C1=O	i	i	i	i	-7.9*	0.5	73*	84*
Cc1cccc(C(=O)N2CCN(CCNC(=O)C(=O)Nc3ccc(F)cc3)CC2)c1	i	i	i	i	i	x	x	x
CCOc1cccc(C2C(C(=O)c3ccc(C)o3)=C(O)C(=O)N2Cc2ccncc2)c1 (configuration not stated)	i	i	i	i	i	x	x	x
Cc1cc(NCc2ccccn2)n2ncc(-c3ccccc3)c2n1	i	i	i	i	-7.8*	-0.58	90*	43*
COc1ccc(N2C(=NC(=O)CC3CCCCC3)SC3CS(=O)(=O)CC32)cc1 (configuration not stated)	i	i	i	i	i	x	x	x
COc1ccc(NC(=O)CC2C(=O)N(c3ccc(F)cc3)C(=S)N2NC(=O)c2ccc(Cl)cc2)cc1 (configuration not stated)	i	i	i	i	-11*	-1.4	0	0
CCOC(=O)c1c(NC(=O)CSc2nnnn2-c2ccc3c(c2)OCCO3)sc(C)c1C	i	i	i	i	-9.5*	0.41	84*	32*
COc1ccc(C2SCC(=O)N2c2ccc(C)cc2)cc1 (configuration not stated)	i	i	i	i	i	x	x	x
SMILES	RGS4 block	MrgX1 PAM	MrgX1 ag	MrgX1 antag	RGS4 act	KCC2 mod	RGS4 act valid	RGS4 act ctr
C=CCNC(=O)c1ccc2nc(-c3ccccc3)c(-c3ccccc3)nc2c1	i	i	i	i	-8.9*	-0.1	77*	44*
Cc1cc2c3c([nH]c2cc1S(=O)(=O)NCc1ccc(CN2CCCCCC2)o1)CCCC3=O	i	i	i	i	-8.6*	x	75*	46*
CCC(Br)C(=O)Nc1ccc(OC)cc1 (configuration not stated)	i	i	i	i	i	0.029	x	x
O=C(CN1CCN(CCOCCO)CC1)N1c2ccccc2Sc2ccc(Cl)cc21	i	i	i	i	-9.1*	x	88*	64*
O=C(COc1ccccc1[N+](=O)[O-])N(Cc1ccco1)C1CCS(=O)(=O)C1 (configuration not stated)	i	i	i	i	i	x	x	x
CCc1ccc(N(CC(=O)N2CCOCC2)S(C)(=O)=O)cc1	i	i	i	i	i	x	x	x
CC1CCCCN1CC(=O)Nc1ccc(Oc2ccccc2)cc1 (configuration not stated)	i	i	i	i	-9.1*	-1.1	93*	87*
COc1ccc(CNC(=O)c2cc(C)nn2-c2ccccc2)cc1	i	i	i	i	i	-0.42	x	x
Cc1nc2ccccc2c2oc(C(=O)NCC3COc4ccccc4O3)cc12 (configuration not stated)	i	i	i	i	-11*	-3.2	82*	42*
CCCc1nnc(NC(=O)CCC(=O)N2CCCCC2CC)s1 (configuration not stated)	i	i	i	i	-7.8*	x	0	0
CC(=O)c1ccccc1N(C(=O)c1ccco1)C(C(=O)NC1CCCC1)c1ccc(C)cc1 (configuration not stated)	i	i	i	i	i	x	x	x
